Test results taken from ChEMBL document CHEMBL2169846, “Design and synthesis of Pictet-Spengler condensation products that exhibit oncogenic-RAS synthetic lethality and induce non-apoptotic cell death” (Bioorg Med Chem Lett, 2012).
Calls of active or inactive are those of the source. No cut-off for these calls is given here.

Tests used:
HT-1080 [1] = experiment: Cytotoxicity against human HT1080 cells after 48 hrs by alamar blue assay; format: functional; conditions: HT-1080, 48 h, read-out: LC50 (the source's name)
U2OS [2] = experiment: Cytotoxicity against human U2OS cells after 48 hrs by alamar blue assay; format: functional; conditions: read-out: LC50 (the source's name)
MCF7 [3] = experiment: Cytotoxicity against human MCF7 cells after 48 hrs by alamar blue assay; format: functional; conditions: MCF7, 48 h, read-out: LC50 (the source's name)
[4] = Cytotoxicity against human BJeLR cells expressing RAS G12V mutant after 48 hrs by alamar blue assay; format: functional, cell-based; conditions: for CC50: read-out: LC50 (the source's name)
[5] = target: E3 ubiquitin-protein ligase Mdm2 (Homo sapiens) (UniProt Q00987); experiment: Inhibition of wild type Mdm2 at 20 ug/mL after 2 hrs by cell-based luciferase assay
BJeH [6] = experiment: Induction of apoptosis in human BJeH cells expressing wild type RAS assessed as caspase 7 activation after 28 hrs by Apo-One assay; format: functional, cell-based
Procedure, shortened: (§1)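 BJ-TERT and BJ-TERT/LT/ST/RAS(V12) cells given compound as a two-fold, 14-point dilution series for 28 h. Alamar blue then added for viability, and caspase 3/7 activation detected by Apo-ONE in the same wells.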

[7] = test system: E3 ubiquitin-protein ligase Mdm2 (Homo sapiens), Q00987 [C464A]; experiment: Inhibition of Mdm2 C464A mutant at 20 ug/mL after 2 hrs by cell-based luciferase assay
BJeLR [8] = experiment: Induction of apoptosis in human BJeLR cells expressing RAS G12V mutant assessed as caspase 3 activation after 28 hrs by Apo-One assay; format: functional, cell-based; procedure, shortened: as §1
RKO [9] = experiment: Cytotoxicity against human RKO cells after 48 hrs by alamar blue assay; format: functional; conditions: read-out: LC50 (the source's name)
BJeLR [10] = experiment: Induction of apoptosis in human BJeLR cells expressing RAS G12V mutant assessed as caspase 7 activation after 28 hrs by Apo-One assay; format: functional, cell-based; procedure, shortened: as §1
BJeH [11] = experiment: Induction of apoptosis in human BJeH cells expressing wild type RAS assessed as caspase 3 activation after 28 hrs by Apo-One assay; format: functional, cell-based; procedure, shortened: as §1
[12] = Cytotoxicity against human HT1299 cells after 48 hrs by alamar blue assay; format: functional; conditions: HT1299, 48 h, read-out: LC50 (the source's name)
[13] = Cytotoxicity against human BJeH cells expressing wild type RAS after 48 hrs by alamar blue assay; format: functional, cell-based; conditions: for CC50: read-out: LC50 (the source's name)
BJeLR [14] = experiment: Cytotoxicity against human BJeLR cells expressing RAS G12V mutant at 20 ug/mL after 48 hrs by alamar blue assay; format: functional, cell-based
BJeH [15] = experiment: Cytotoxicity against human BJeH cells expressing wild type RAS at 20 ug/mL after 48 hrs by alamar blue assay; format: functional, cell-based
HT1299 = experiment: Cytotoxicity against human HT1299 cells at 20 ug/mL after 48 hrs by alamar blue assay; format: functional, cell-based
Procedure, shortened: (§2)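 Each cell line exposed for 48 h to a 2-fold, 12-point dilution series beginning at 20 µg/mL. Viability by Alamar blue; LC50 derived from the curves.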

RKO [16] = experiment: Cytotoxicity against human RKO cells at 20 ug/mL after 48 hrs by alamar blue assay; format: functional, cell-based; procedure, shortened: as §2
MCF7 [17] = experiment: Cytotoxicity against human MCF7 cells at 20 ug/mL after 48 hrs by alamar blue assay; format: functional, cell-based; procedure, shortened: as §2
HT-1080 [18] = experiment: Cytotoxicity against human HT1080 cells at 20 ug/mL after 48 hrs by alamar blue assay; format: functional, cell-based; procedure, shortened: as §2
U2OS [19] = experiment: Cytotoxicity against human U2OS cells at 20 ug/mL after 48 hrs by alamar blue assay; format: functional, cell-based
[20] = Ratio of MEL24 LC50 to compound LC50 for human BJeLR cells expressing RAS G12V mutant; format: functional
BJeH [21] = experiment: Cytotoxicity against human BJeH cells expressing wild type RAS at 1 uM after 24 hrs by trypan blue staining; format: functional, cell-based
BJeLR [22] = experiment: Cytotoxicity against human BJeLR cells expressing RAS G12V mutant at 1 uM after 24 hrs by trypan blue staining; format: functional, cell-based

Chain of E3 ubiquitin-protein ligase Mdm2 (Homo sapiens), Q00987 [C464A] (Q00987 whole entry C464A): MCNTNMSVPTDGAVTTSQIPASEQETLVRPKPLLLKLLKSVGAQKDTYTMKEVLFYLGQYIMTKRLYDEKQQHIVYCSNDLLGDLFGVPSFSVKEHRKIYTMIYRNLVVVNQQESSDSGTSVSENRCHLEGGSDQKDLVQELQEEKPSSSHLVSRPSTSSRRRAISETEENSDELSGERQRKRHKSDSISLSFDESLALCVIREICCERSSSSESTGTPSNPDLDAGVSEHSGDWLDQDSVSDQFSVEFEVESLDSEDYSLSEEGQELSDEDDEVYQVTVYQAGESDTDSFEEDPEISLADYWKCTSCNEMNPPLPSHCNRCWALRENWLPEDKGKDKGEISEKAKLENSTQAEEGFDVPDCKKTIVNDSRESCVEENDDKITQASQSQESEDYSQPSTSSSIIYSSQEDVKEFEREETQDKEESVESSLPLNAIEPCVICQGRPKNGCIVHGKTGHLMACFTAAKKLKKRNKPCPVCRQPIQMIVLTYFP
Chain of E3 ubiquitin-protein ligase Mdm2 (Homo sapiens) (Q00987 whole entry, looked up): as the sequence (Q00987 whole entry C464A) above, with A464C counted along it

SMILES | CC50 (HT-1080 [1]) | CC50 (U2OS [2]) | CC50 (MCF7 [3]) | CC50 [4] | inhibition [5] | inhibition [7] | CC50 (RKO [9]) | CC50 [12] | CC50 [13] | Activity (BJeH [15]) | Activity (HT1299) | Activity (MCF7 [17]) | Activity (HT-1080 [18]) | further results
CN1C(=O)C(C2NCCc3c2[nH]c2ccccc32)C(=O)N(C)C1=O (configuration not stated) | 16.5 µM | 29.4 µM | 31.2 µM | 23.3 µM | inactive | inactive | 30.9 µM | 32.8 µM | 32.2 µM |  |  |  |  | Activity (BJeH [6]): Active; Activity (BJeLR [8]): Active; Activity (BJeLR [10]): Active; Activity (BJeH [11]): Active
CCOC(=O)C(C)C1c2c(c3ccccc3n2C(=O)OC(C)(C)C)CCN1C(=O)OC(C)(C)C (configuration not stated) | 25.2 µM | 14.1 µM | 9.5 µM |  | inactive | inactive | 9.9 µM | 42.3 µM |  | inactive |  |  |  | Activity (BJeLR [14]): inactive
CCOC(=O)C1NCCc2c1[nH]c1ccccc21 (configuration not stated) | 81.9 µM | 81.9 µM |  | 71.7 µM | inactive | inactive |  |  | 71.7 µM |  | inactive | inactive |  | Activity (RKO [16]): inactive
CCOC(=O)C(C)C1c2[nH]c3ccccc3c2CCN1C(=O)OC(C)(C)C (configuration not stated) | 53.7 µM | 53.7 µM | 23.6 µM |  | inactive | inactive | 27.9 µM | 53.7 µM |  | inactive |  |  |  | Activity (BJeLR [14]): inactive
CC(C)(C)OC(=O)N1CCc2c(n(C(=O)OC(C)(C)C)c3ccccc23)C1CCO (configuration not stated) |  | 49.7 µM |  |  | inactive | inactive | 49.7 µM |  |  | inactive | inactive | inactive | inactive | Activity (BJeLR [14]): inactive
COC(OC)c1nccc2c1[nH]c1ccccc12 |  |  |  | 7.8 µM | inactive | inactive |  |  | 82.6 µM |  | inactive | inactive | inactive | Activity (U2OS [19]): inactive; Activity (RKO [16]): inactive
CC(CO)C1c2[nH]c3ccccc3c2CCN1C(=O)OC(C)(C)C (configuration not stated) | 46 µM | 17.8 µM | 22.1 µM |  | inactive | inactive | 16 µM | 24.8 µM | 60.7 µM |  |  |  |  | Activity (BJeLR [14]): inactive
COC(OC)C1c2[nH]c3ccccc3c2CCN1Cc1ccccc1 (configuration not stated) | 59.5 µM | 59.5 µM | 59.5 µM |  | inactive | inactive | 59.5 µM |  |  | inactive | inactive |  |  | Activity (BJeLR [14]): inactive
O=Cc1nccc2c1[nH]c1ccccc12 | 67.5 µM |  |  | 32.4 µM | inactive | inactive | 11.1 µM | 67.5 µM |  | inactive |  | inactive |  | Activity (U2OS [19]): inactive
CN1C(=O)C(C2NC=Cc3c2[nH]c2ccccc32)C(=O)N(C)C1=O (configuration not stated) | 16 µM |  | 61.7 µM | 12.9 µM | inactive | inactive | 25 µM | 61.7 µM |  | inactive |  |  |  | Ratio [20]: 2; Activity (U2OS [19]): inactive
COC(=O)CC1c2[nH]c3ccccc3c2CCN1Cc1ccccc1 (configuration not stated) |  |  |  | 59.8 µM | inactive | inactive |  |  |  | inactive | inactive | inactive | inactive | Activity (U2OS [19]): inactive; Activity (RKO [16]): inactive
CN1C(=O)C(Cc2nccc3c4ccccc4n(C)c23)C(=O)N(C)C1=O | 57.1 µM | 14.2 µM | 57.1 µM |  | inactive | inactive | 15.4 µM | 57.5 µM |  | inactive |  |  |  | Activity (BJeLR [14]): inactive
CC(CC1C(=O)N(C)C(=O)N(C)C1=O)C1NCCc2c1n(C(=O)OC(C)(C)C)c1ccccc21 (configuration not stated) |  |  |  | 42.7 µM | inactive | inactive |  |  |  | inactive | inactive | inactive | inactive | Activity (U2OS [19]): inactive; Activity (RKO [16]): inactive
CC(C)(C)OC(=O)N1CCc2c(n(C(=O)OC(C)(C)C)c3ccccc23)C1CC=O (configuration not stated) | 15.2 µM | 10.3 µM |  | 23.4 µM | inactive | inactive | 7 µM | 11.8 µM | 48.3 µM |  |  |  |  | 
CCOC(=O)C1c2[nH]c3ccccc3c2CCN1C(=O)OCc1ccccc1 (configuration not stated) |  | 12.9 µM |  | 12.9 µM | inactive | inactive | 14.8 µM | 52.9 µM | 52.9 µM |  |  |  |  | 
COc1ccc(N(C(=O)CCl)C(C(=O)NCCc2ccccc2)c2cccs2)cc1Cl (configuration not stated) |  |  |  |  |  |  |  |  |  |  |  |  |  | EC50 [4]: 0.025 µM; EC50 [13]: 0.58 µM
COC(=O)N1CCc2c(n(C(=O)OC(C)(C)C)c3ccccc23)C1C(OC)OC (configuration not stated) |  | 48.7 µM |  |  | inactive | inactive |  |  |  | inactive | inactive | inactive | inactive | Activity (BJeLR [14]): inactive; Activity (RKO [16]): inactive
COC(OC)C1c2[nH]c3ccccc3c2CCN1C(=O)OCc1ccccc1 (configuration not stated) |  | 10.2 µM | 6.5 µM | 10.2 µM | inactive | inactive | 22.3 µM | 52.6 µM | 52.6 µM |  |  |  |  | 
CC(C=O)C1c2c(c3ccccc3n2C(=O)OC(C)(C)C)CCN1C(=O)OC(C)(C)C (configuration not stated) | 13.7 µM | 10 µM | 11.4 µM | 46.7 µM | inactive | inactive | 7.7 µM | 46.7 µM |  | inactive |  |  |  | 
CN[C@@H]1C[C@H]2O[C@@](C)([C@@H]1OC)n1c3ccccc3c3c4c(c5c6ccccc6n2c5c31)C(=O)NC4 |  |  |  |  |  |  |  |  |  |  |  |  |  | Activity (BJeH [21]): Active; Activity (BJeLR [22]): Active
CC(CC1C(=O)N(C)C(=O)N(C)C1=O)C1c2c(c3ccccc3n2C(=O)OC(C)(C)C)CCN1C(=O)OC(C)(C)C (configuration not stated) | 14.6 µM | 12.1 µM | 9.8 µM | 35.2 µM | inactive | inactive | 11.4 µM | 16.9 µM |  | inactive |  |  |  | 
CCOC(=O)C(C)C1NCCc2c1[nH]c1ccccc21 (configuration not stated) |  |  |  | 31.6 µM | inactive | inactive |  |  | 73.5 µM |  | inactive | inactive | inactive | Activity (U2OS [19]): inactive; Activity (RKO [16]): inactive
CC(CC1C(=O)N(C)C(=O)N(C)C1=O)C1NCCc2c1[nH]c1ccccc21 (configuration not stated) |  |  |  | 54.3 µM | inactive | inactive | 54.3 µM |  | 54.3 µM |  | inactive | inactive | inactive | 
COC(OC)C1NCCc2c1[nH]c1ccccc21 (configuration not stated) |  |  |  | 81.3 µM | inactive | inactive |  |  |  | inactive | inactive | inactive | inactive | Activity (U2OS [19]): inactive; Activity (RKO [16]): inactive
